Measurements collected from several papers.
Compare with care: the assays were run in different laboratories. pIC50, pKd, pKi: −log10 of the molar value.
WDR5: WD repeat-containing protein 5 (WDR5, Homo sapiens, UniProt P61964)
F10: Coagulation factor X (F10, Homo sapiens, UniProt P00742)
OfChi-h: Chitinase (OfChi-h, Ostrinia furnacalis, UniProt Q4AE59)

Structure (SMILES) | target | test | setting | endpoint | value
C=CS(=O)(=O)c1ccc(Nc2nc(OCC3CCCCC3)c3nc[nH]c3n2)cc1 | Gasdermin-D (GSDMD, Homo sapiens, UniProt P57764) | binding, BLI |  | pKd | 4.54
C[C@@H]1CN(c2ccc(-c3cc(C(=O)NCCOCCOCCOCCOCCNC(=O)/C=C/c4[nH]cc(C(=O)N[C@@H](CC(N)=O)c5ccc(F)c(Cl)c5)c4-c4ccc(Cl)cc4F)ccc3F)cc2NC(=O)c2c[nH]c(=O)cc2C(F)(F)F)C[C@H](C)N1C | WDR5 | binding, SPR |  | pKd | 7.75
CC(=O)N[C@H]1Cc2ccc(cc2)OC/C=C/C[C@@H](C(=O)N[C@@H](CCCNC(=N)N)C(=O)c2nc3ccccc3s2)NC(=O)[C@H](CC(C)C)NC1=O | F10 | enzyme activity, inhibitor, absorbance | with preincubation | pIC50 | 6.91
CN(C)c1nc(NCc2ccc(OC(F)(F)F)cc2)c(/N=N/c2ccc(Cl)cc2)c(N(C)C)n1 | OfChi-h | enzyme activity, inhibitor, fluorescence |  | pIC50 | 6.80
C[C@@H]1CN(c2ccc(-c3cc(C(=O)NCCOCCOCCOCCOCCOCCOCCNC(=O)/C=C/c4[nH]cc(C(=O)N[C@@H](CC(N)=O)c5ccc(F)c(Cl)c5)c4-c4ccc(Cl)cc4F)ccc3F)cc2NC(=O)c2ccc(F)cc2C(F)(F)F)C[C@H](C)N1C | WDR5 | binding, SPR |  | pKd | 7.09
CCNC(=O)N1CCN(c2nc(NC3CCN(C(=O)[C@@H](CCc4ccc(OC)cc4)NC(=O)[C@@H]4CCCCN4C(=O)C(=O)C(C)(C)CC)CC3)nc(N(Cc3cnn(C)c3)C3CC3)n2)CC1 | Bromodomain-containing protein 9 (BRD9, Homo sapiens, UniProt Q9H8M2) | binding, SPR |  | pKd | < 5.00
CCCCc1ccc(CNc2nc(N(C)C)nc(N(C)C)c2/N=N/c2ccc(Cl)cc2)cc1 | OfChi-h | enzyme activity, inhibitor, fluorescence |  | pKi | 7.71
O=C(NO)c1cncc(OS(=O)(=O)Oc2ccc(-n3ccnc3)cc2)c1 | Histone deacetylase 7 (HDAC7, Homo sapiens, UniProt Q8WUI4) | enzyme activity, inhibitor, fluorescence |  | pIC50 | 5.29
CC(=O)N[C@H]1Cc2ccc(cc2)OC/C=C\CNC(=O)C[C@@H](C(=O)N[C@@H](CCCNC(=N)N)C(=O)c2nc3ccccc3s2)NC(=O)[C@H](CC(C)C)NC1=O | F10 | enzyme activity, inhibitor, absorbance | with preincubation | pIC50 | 5.50
Nc1ncnc2c1ncn2[C@@H]1O[C@H](CO)[C@@H](O)[C@H]1O | Solute carrier family 22 member 12 (SLC22A12, Homo sapiens, UniProt Q96S37) | transporter uptake, inhibitor, radiometric | oocytes | pIC50 | < 2.00
